SENP1 FRET inh: blocks the human SENP1 SUMO protease catalytic domain. inhibition, % at 10 µM. recombinant SENP1 catalytic domain, CyPet-SUMO1-YPet FRET cleavage. Q9P0U3. 360,000 compounds, 0.21% hits;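 active = inhibition at least 30% at 10 µM, raw YFP signal under a set limit, fluorescence ratio 0.5 to 1.5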;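 also: 0% = enzyme with DMSO and 100% = no enzyme wells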
Target sequence (Q9P0U3 419-644 limits assumed): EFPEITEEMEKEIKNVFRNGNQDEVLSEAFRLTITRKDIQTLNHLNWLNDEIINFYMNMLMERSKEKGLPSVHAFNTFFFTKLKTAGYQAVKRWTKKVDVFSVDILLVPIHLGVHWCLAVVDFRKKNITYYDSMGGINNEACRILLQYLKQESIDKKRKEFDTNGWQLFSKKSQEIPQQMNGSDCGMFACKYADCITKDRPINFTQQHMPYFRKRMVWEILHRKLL
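Assay system: hSENP1 catalytic domain, recombinant. Amount: SENP1 enzyme, 20 pM final. Schedule: 50 min reaction, RT, dark. Technique: FRET, CFP and YFP emission. Control set: no-enzyme wells low, DMSO-plus-enzyme wells high control.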
SENP6 inh: inhibitors of human SENP6 protease; Q9GZR1; Recombinant SENP6 catalytic domain, aminoluciferin luminescence; inhibition, % at 10 µM; 330,000 compounds, 1.8% hits;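 active = inhibition above about 50% at the single tested dose, limit read from the data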;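 also: plate controls were DMSO wells with enzyme for no effect and DMSO wells lacking enzyme for full effect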
Target sequence (Q9GZR1 628-1112 limits assumed): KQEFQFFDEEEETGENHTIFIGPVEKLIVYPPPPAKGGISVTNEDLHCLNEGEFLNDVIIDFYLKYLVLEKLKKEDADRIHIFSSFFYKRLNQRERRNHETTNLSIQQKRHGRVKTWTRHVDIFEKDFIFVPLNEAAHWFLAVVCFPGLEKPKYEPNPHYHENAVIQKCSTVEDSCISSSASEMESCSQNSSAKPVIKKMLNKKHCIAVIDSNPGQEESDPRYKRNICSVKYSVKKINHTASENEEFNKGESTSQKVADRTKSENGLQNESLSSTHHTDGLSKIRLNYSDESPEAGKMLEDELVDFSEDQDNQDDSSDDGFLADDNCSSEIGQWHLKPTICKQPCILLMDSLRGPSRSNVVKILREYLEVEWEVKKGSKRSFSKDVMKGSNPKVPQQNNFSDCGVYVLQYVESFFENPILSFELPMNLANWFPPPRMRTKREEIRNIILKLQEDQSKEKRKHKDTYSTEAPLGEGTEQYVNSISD
SENP8 block-1: inhibitors of human SENP8 protease; Q96LD8; recombinant SENP8, Nedd8 substrate fluorescence; inhibition, % at 20 µM; 360,000 compounds, 0.64% hits; AID 602440; in the data active = inhibition mostly above about 40%, no sharp cut-off; inactive = mostly below about 27%
SENP8 block-2: blocks the human protease SENP8; Q96LD8; purified SENP8, Z-RLRGG-aminoluciferin cleavage, luminescence; inhibition, % at 10 µM; 330,000 compounds, 1.2% hits; AID 2540; in the data active = inhibition above about 50%
SENP7 block: SENP7 protease inhibition | recombinant SENP7, Z-RLRGG-aminoluciferin luminescence, 40 min | 330,000 compounds, 1.5% hits | Q9BQF6 | inhibition, % at 5 µM;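 active = inhibition above about 50% at the single test dose, limit read from the data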;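 also: plate controls were DMSO with enzyme for no effect and no enzyme buffer wells for full effect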
SENP8 confirm: human SENP8 inhibition, confirmed. shares compounds with SENP7 block. Recombinant SENP8, Z-RLRGG-aminoluciferin luminescence, 60 min. inhibition, % at 12.5 µM. 6,200 compounds, 40% hits. AID 488912;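 active = mean inhibition across replicates above about 50%, limit read from the data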
SENP6 conf: confirmation of human SENP6 protease inhibitors; 6,200 compounds, 58% hits; recombinant SENP6, Z-RLRGG-aminoluciferin luminescence; shares compounds with SENP7 block; inhibition, % at 12.5 µM
SENP7 confirm: human SENP7 inhibition, confirmed; shares compounds with SENP7 block; recombinant SENP7, Z-RLRGG-aminoluciferin luminescence, 40 min; inhibition, % at 12.5 µM; 6,200 compounds, 69% hits
Casp3 SENP sel: inhibits human caspase-3 in SENP selectivity test; shares compounds with SENP7 block; purified caspase-3, Z-DEVD-aminoluciferin luminescence, 60 min; inhibition, % at 12.5 µM; 6,200 compounds, 60% hits; AID 488918;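 active = mean inhibition above about 50%, limit read from the data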;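 also: plate controls were enzyme with DMSO for no effect and wells without caspase-3 for full effect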
SENP luc ctr: counter-screen for SENP inhibitors: luminescence interference. shares compounds with SENP7 block. Pre-incubated SENP8/Z-RLRGG-aminoluciferin, luciferase luminescence interference. inhibition, % at 12.5 µM. 6,200 compounds, 39% hits. AID 488919;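 active = mean inhibition above about 50% when retested at one dose, limit read from the data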;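 also: plate controls were DMSO wells with completed reaction for no effect and substrate without enzyme for full effect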
* marks the source's active call; other numbers are inactive results; . = no result given. An excerpt weighted towards active compounds, which were near 2.5% of everything screened.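 The calls were made as follows, unless noted: active = mean inhibition above about 50% in the one-dose retest (limit read from the data); inactive = the rest.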

SMILES | SENP1 FRET inh | SENP6 inh | SENP8 block-1 | SENP8 block-2 | SENP7 block | SENP8 confirm | SENP6 conf | SENP7 confirm | Casp3 SENP sel | SENP luc ctr
COc1ccc2nc3cccc(OC)c3nc2c1 | -12.6 | 72.6* | 15.6 | 28.3 | 29.7 | -5.9 | -3.2 | 42.4 | 51.3* | -0.3
Cc1cc(-c2ccc3c(c2)COc2c4ccccc4nn2-3)on1 | -2.4 | 93.1* | -356.3 | 86.2* | 49.2 | -27.8 | 7.3 | 37.1 | 25.5 | 7.1
COc1ccc2oc(C(=O)Nc3ccccn3)c(C)c2c1 | -8.1 | 86.9* | -145.1 | 77.4* | 92.1* | 84.7* | 84.8* | 97.8* | 88.0* | 87.9*
O=C(c1c(F)cccc1F)N1CCC(O)(c2ccc(F)cc2)CC1 | 1.5 | -13.6 | 15.5 | 10.9 | -3.7 | . | . | . | . | .
Cn1c(SCc2ccc(C#N)cc2Cl)nc2ccccc21 | -0.5 | 75.4* | 16.0 | 68.8* | 80.0* | 8.0 | 75.9* | 56.7* | 24.2 | 10.2
O=C(N=Nc1c(O)[nH]c2ccccc12)Nc1ccccc1 | 2.1 | . | 15.0 | . | . | . | . | . | . | .
O=C1C=C(c2ccc(F)nc2)C[C@@H](c2ccc3c(c2)OCO3)C1 | 0.2 | 9.8 | 19.6 | 2.9 | 5.5 | . | . | . | . | .
Clc1cnc(N/N=C/c2ccco2)c(Cl)c1 | -2.6 | 81.2* | -70.5 | 60.8* | -1.1 | 15.2 | 18.6 | 29.5 | 84.0* | 19.5
COC(=O)[C@@H](Cc1c[nH]c2ccccc12)NC(=O)c1ccc2c(c1)OCO2 | 0.5 | 59.2* | 6.8 | 53.2* | 64.6* | 49.6 | 47.3 | 83.1* | 67.0* | 67.9*
Cc1nc(NC(=S)NC(=O)c2ccccc2)sc1C | 1.7 | 5.7 | 31.0 | -19.7 | 16.5 | . | . | . | . | .
CCc1ccc(OCC(=O)NNC(=O)c2ccc(NC(=O)C3CC3)cc2)cc1 | 2.9 | -9.1 | -10.5 | 6.3 | 0.5 | . | . | . | . | .
O=C(Nc1cccnc1)c1cc(-c2ccc(Cl)c(Cl)c2)on1 | -0.7 | 55.4* | 11.7 | 33.5 | 76.0* | -1.1 | 3.2 | 10.9 | 22.5 | 13.1
Cc1cc(C(=O)Nc2ccc([N+](=O)[O-])cn2)cs1 | 2.2 | 51.2* | 2.4 | 28.1 | 50.6* | 27.5 | 41.0 | 76.8* | 74.8* | 12.0
O=C(Nc1cccnc1)c1ccc(Oc2ccccc2)cc1 | 1.7 | 90.4* | 31.1 | 78.3* | 89.0* | 85.0* | 87.6* | 98.4* | 85.2* | 70.2*
Cc1ccc(NC(=O)CCn2c(=S)oc3ccccc32)cc1F | 1.9 | -23.8 | 13.8 | 3.9 | -8.0 | . | . | . | . | .
O=C(Nc1ccc2c(c1)OCO2)c1cccc(F)c1 | 0.8 | 79.4* | 12.8 | 46.1 | 75.9* | 54.5* | 54.3* | 86.6* | 81.7* | 70.4*
Cc1ccc(-c2csc(NC(=O)c3ccc(F)cc3)c2C(=O)O)cc1 | 3.1 | 94.5* | -24.4 | 89.9* | 58.5* | -2.1 | 90.9* | 89.9* | 88.9* | 67.7*
O=S1(=O)C[C@H](N2CC[C@@H](O)C2)[C@@H](COCc2ccccc2)N1 | -2.1 | . | 14.0 | . | . | . | . | . | . | .
O=C(O)c1ccc(-c2nc(-c3ccccc3)c(-c3ccccc3)[nH]2)cc1 | 0.3 | -20.5 | -398.7 | -6.7 | -2.9 | . | . | . | . | .
O=C(Nc1cccc2nsnc12)c1cc2c(cc1Cl)Sc1nccn1S2(=O)=O | -11.6 | . | -452.6 | . | . | . | . | . | . | .
CCOc1ccccc1C(=O)Nc1cccc(-c2ccc(N3CCOCC3)nn2)c1 | -1.4 | 78.3* | -15.4 | 55.4* | 70.2* | 23.8 | 67.8* | 89.2* | 62.7* | 16.9
Cc1cc(C(=O)Nc2ccc3ccccc3c2)oc1C | -4.6 | 68.3* | -55.9 | 60.9* | 53.8* | 2.5 | 66.5* | 88.9* | 50.1* | 52.6*
Cc1ccc(CCCNC(=O)C2CCC(=O)N(Cc3cccc(F)c3)C2)cc1 (stereo unspecified) | 1.9 | -15.2 | 11.7 | 8.7 | 3.5 | . | . | . | . | .
COc1ccc(OC)c(C=C2CCc3ccccc3C2=O)c1 | 11.4 | . | -15.1 | . | . | . | . | . | . | .
Nc1ccc2oc(-c3ccccn3)nc2c1 | 3.1 | -6.4 | -68.9 | -4.6 | 2.0 | . | . | . | . | .
SMILES | SENP1 FRET inh | SENP6 inh | SENP8 block-1 | SENP8 block-2 | SENP7 block | SENP8 confirm | SENP6 conf | SENP7 confirm | Casp3 SENP sel | SENP luc ctr
c1ccc(CSc2ccc(-c3ccco3)nn2)cc1 | 4.8 | 60.4* | -3.1 | 19.4 | 18.3 | 20.8 | 53.9* | 78.6* | 52.4* | 10.5
CN(C(=O)c1ccc(-c2ccccc2)cc1)C1CCCCC1 | -0.4 | 61.2* | 7.2 | 37.3 | 28.7 | 14.0 | 20.1 | 29.9 | 22.1 | 4.4
O=C(O)COc1ccc(/C=C/c2nc(-c3ccccc3O)n[nH]2)cc1 | 0.8 | 86.9* | -49.5 | 67.0* | 69.1* | 84.2* | 81.5* | 95.8* | 71.3* | 82.8*
Cc1ccc(O)c(C(=O)c2cc(C#N)c(=O)n(CC3CCCO3)c2)c1 (stereo unspecified) | -7.9 | -18.1 | -7.4 | -1.1 | 5.6 | . | . | . | . | .
COCCn1c(C)cc(C(=O)COC(=O)c2ccc(Br)o2)c1C | 1.6 | 50.9* | 4.1 | 35.1 | 41.4 | 43.9 | 40.4 | 79.9* | 73.0* | 63.7*
O=C(/C=C/c1c(F)cccc1Cl)Nc1ccncc1 | 0.9 | 65.0* | 7.3 | 32.6 | 61.9* | -4.9 | 1.0 | 44.5 | 17.0 | 26.6
C=CCn1c(SCC(=O)c2ccccc2)nnc1-c1ccc2c(c1)OCO2 | -1.0 | -1.2 | 24.0 | 0.1 | 0.1 | . | . | . | . | .
COc1ccc(-c2c(-c3ccsc3)oc3c2C(O)CCC3)cn1 (stereo unspecified) | -3.8 | . | -113.7 | . | . | . | . | . | . | .
CCCOc1cccc(-c2cc(C(=O)NNC(=S)NCC)c3ccccc3n2)c1 | 4.8 | -23.6 | -231.1 | -1.8 | -18.2 | . | . | . | . | .
CC1=NN(C(N)=S)C(=O)C1N=Nc1cccc([N+](=O)[O-])c1 (stereo unspecified) | 1.3 | 82.6* | 32.5 | 80.2* | 76.5* | 4.2 | 5.3 | -2.2 | 16.2 | 6.8
Cc1cc(NS(=O)(=O)c2ccc(NC(=O)/C=C/c3c(F)cccc3Cl)cc2)no1 | 0.6 | 2.0 | 3.5 | -4.1 | -0.3 | . | . | . | . | .
O=c1ccc(-c2ccc([N+](=O)[O-])cc2)nn1-c1ccccc1 | -3.8 | -11.8 | 11.3 | 3.3 | 0.6 | . | . | . | . | .
O=C(Nc1cccc(Br)c1)c1cc2ccccc2o1 | 1.4 | 94.1* | 7.3 | 88.8* | -10.8 | 93.8* | 94.0* | 100.6* | 82.3* | 88.5*
Cc1oc(C(C)(C)C)cc1C(=O)Nc1ccc(C(=O)O)cc1 | 0.9 | 9.1 | 28.0 | 3.5 | 10.3 | . | . | . | . | .
Cc1ccnc(NS(=O)(=O)c2ccc(NC(=O)C(C)(C)C)cc2)n1 | 2.1 | 88.6* | 5.8 | 4.3 | -2.4 | 12.3 | 10.9 | -3.0 | 1.2 | 2.9
